Laboratory results taken from ChEMBL document CHEMBL1133863, “Dual neurokinin NK(1)/NK(2) antagonists: N-[(R,R)-(E)-1-arylmethyl-3-(2-oxo-azepan-3-yl)carbamoyl]allyl-N-methyl-3,5-bis(trifluoromethyl)benzamides and 3-[N'-3,5-bis(trifluoromethyl)benzoyl-N-arylmethyl-N'-methylhydrazino]-N-[(R)-2-oxo-azepan-3-yl]propionamides” (Bioorg Med Chem Lett, 2001).

Molecular target: T1, Substance-K receptor (Homo sapiens, UniProt P21452)
T1 sequence (P21452 whole entry): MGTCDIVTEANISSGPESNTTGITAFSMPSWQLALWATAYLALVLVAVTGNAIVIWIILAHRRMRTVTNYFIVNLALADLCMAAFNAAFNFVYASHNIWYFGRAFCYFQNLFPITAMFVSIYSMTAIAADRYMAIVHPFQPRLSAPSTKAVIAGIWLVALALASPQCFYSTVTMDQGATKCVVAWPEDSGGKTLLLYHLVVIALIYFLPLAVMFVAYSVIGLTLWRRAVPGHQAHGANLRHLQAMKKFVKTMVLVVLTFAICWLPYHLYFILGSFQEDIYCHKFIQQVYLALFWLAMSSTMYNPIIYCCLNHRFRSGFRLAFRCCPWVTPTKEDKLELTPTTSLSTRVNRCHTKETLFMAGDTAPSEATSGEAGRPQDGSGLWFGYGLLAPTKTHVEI
Assay: In vitro binding affinity for Tachykinin receptor 2 of human-CHO cells using 125 I-NKA radioligand
Format: cell-based
In short: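 Whole CHO cells stably expressing recombinant human NK2 receptor (3×10^5 per well) incubated 20 min at room temperature with 0.05 nM [125I]-NKA (2200 Ci/mmol) and a range of test concentrations in 20 mM HEPES pH 7.4 with 2 mM MnSO4 and 6 mM MgCl2. Nonspecific binding defined with 50 nM NKA. Rapid filtration, four ice-cold Tricine washes, scintillation counting; triplicate samples.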

SMILES	IC50 [nM]
CN(C(=O)c1cc(C(F)(F)F)cc(C(F)(F)F)c1)[C@@H](/C=C/C(=O)N[C@@H]1CCCCNC1=O)Cc1cc(Br)c(Br)s1	26
CN(C(=O)c1cc(C(F)(F)F)cc(C(F)(F)F)c1)[C@@H](/C=C/C(=O)N[C@@H]1CCCCNC1=O)Cc1ccc2ccccc2c1	60
CN(C(=O)c1cc(C(F)(F)F)cc(C(F)(F)F)c1)N(CCC(=O)N[C@@H]1CCCCNC1=O)Cc1ccc2ccccc2c1	55
CN(C(=O)c1cc(C(F)(F)F)cc(C(F)(F)F)c1)[C@@H](/C=C/C(=O)N[C@@H]1CCCCNC1=O)Cc1cc(Cl)c(Cl)s1	17
CN(C(=O)c1cc(C(F)(F)F)cc(C(F)(F)F)c1)[C@@H](/C=C/C(=O)NC1CCCCCC1)Cc1ccc(Cl)cc1	203
CN(C(=O)c1cc(C(F)(F)F)cc(C(F)(F)F)c1)N(CCC(=O)N[C@@H]1CCCCNC1=O)Cc1cc(Br)c(Br)s1	19.5
CN(C(=O)c1cc(C(F)(F)F)cc(C(F)(F)F)c1)[C@@H](/C=C/C(=O)NC1(C(N)=O)CCCCC1)Cc1ccc(Cl)cc1	66
CN(C(=O)c1cc(C(F)(F)F)cc(C(F)(F)F)c1)[C@@H](/C=C/C(=O)N[C@@H]1CCCCNC1=O)Cc1cn(C)c2ccccc12	24
CN(C(=O)c1cc(C(F)(F)F)cc(C(F)(F)F)c1)N(CCC(=O)N[C@@H]1CCCCNC1=O)Cc1ccc(Cl)c(Cl)c1	5.5
CN(C(=O)c1cc(C(F)(F)F)cc(C(F)(F)F)c1)[C@@H](/C=C/C(=O)N[C@@H]1CCCCNC1=O)Cc1ccc(Cl)c(Cl)c1 [DNK333]	5.5
